Measured values taken from ChEMBL document CHEMBL3867447, “Cytotoxic 14-Membered Macrolides from a Mangrove-Derived Endophytic Fungus, Pestalotiopsis microspora” (J Nat Prod, 2016).

What was measured:
[1] = Cytotoxicity against mouse L5178Y cells by MTT assay; type: functional, cell-based
Method in brief: (§1)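 MTT assay on mouse lymphoma L5178Y and human ovarian cancer A2780 cells, as in the earlier reports the paper cites. Positive controls were kahalalide F for L5178Y and cisplatin for A2780. Negative control was medium with 0.1% DMSO. Results are given as IC50 in μM.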

[2] = Cytotoxicity against human A2780 cells by MTT assay; type: functional, cell-based; method in brief: as §1

In the case of C[C@H]1CCC/C=C/[C@H](O)/C=C\[C@H](O)/C=C/C(=O)O1, the IC50 [1] is reported as 21 µM and the IC50 [2] is reported as greater than 50 µM.

With C[C@H]1CCC[C@@H](O)/C=C/C=C\[C@@H](O)/C=C/C(=O)O1 the IC50 [1] was 3.9 µM and the IC50 [2] was 12 µM.

C[C@H]1CCC/C=C\[C@H](O)[C@H]2O[C@H]2[C@H](O)/C=C/C(=O)O1 showed an IC50 [1] greater than 50 µM and an IC50 [2] greater than 50 µM.

C[C@H]1CCCCC[C@H](O)CC[C@H](O)/C=C/C(=O)O1 gave an IC50 [1] of 39 µM and an IC50 [2] greater than 50 µM.

C[C@H]1CCC[C@@H](O)/C=C/C=C\[C@H](O)/C=C/C(=O)O1 showed an IC50 [1] of 3.4 µM and an IC50 [2] of 1.2 µM.

For CO[C@H]1/C=C\CCC[C@H](C)OC(=O)/C=C/[C@@H](O)/C=C\1, the IC50 [1] was 0.7 µM and the IC50 [2] was 28 µM.

In the case of C[C@H]1CCC/C=C\[C@H](O)/C=C\[C@H](O)/C=C/C(=O)O1, the IC50 [1] is reported as 21 µM and the IC50 [2] is reported as 43 µM.

With CO[C@H]1/C=C/C=C\C(=O)CCC(=O)O[C@@H](C)CCC1 the IC50 [1] was 11 µM and the IC50 [2] was greater than 50 µM.

In the case of C[C@H]1CCC/C=C/[C@H](O)[C@H]2O[C@H]2[C@H](O)/C=C/C(=O)O1, the IC50 [1] is reported as greater than 50 µM and the IC50 [2] is reported as greater than 50 µM.

Compound C[C@H]1CCC[C@@H](O)/C=C/C=C\C(=O)CCC(=O)O1 has an IC50 [1] greater than 50 µM and an IC50 [2] of 36 µM.

For C/C=C1\NC(=O)[C@H](Cc2ccccc2)NC(=O)[C@H](C(C)C)NC(=O)[C@@H]([C@@H](C)CC)NC(=O)[C@@H](NC(=O)[C@H](NC(=O)[C@H](CCCN)NC(=O)[C@H]2CCCN2C(=O)[C@@H](NC(=O)[C@H](NC(=O)[C@@H](NC(=O)[C@@H](NC(=O)CCCC(C)C)C(C)C)[C@@H](C)O)C(C)C)C(C)C)[C@@H](C)CC)[C@@H](C)OC(=O)[C@H](C(C)C)NC1=O, the IC50 [1] was 4.3 µM.

For CO[C@H]1/C=C\CCC[C@H](C)OC(=O)CCC(=O)/C=C\1, the IC50 [1] was 5.6 µM and the IC50 [2] was greater than 50 µM.
